Measurements: ChEMBL document CHEMBL1240420, “Synthesis and biological evaluation of cinnamido linked pyrrolo[2,1-c][1,4]benzodiazepines as antimitotic agents” (Eur J Med Chem, 2010)

Key:
Assay type in all cases: functional
[1] = test system: CCRF-CEM; experiment: Cytotoxicity against human CCRF-CEM cells after 48 hrs by SRB assay
[2] = test system: HL-60(TB); experiment: Cytotoxicity against human HL-60(TB) cells after 48 hrs by SRB assay; details: HL-60, 48 h
[3] = test system: K562; experiment: Cytotoxicity against human K562 cells after 48 hrs by SRB assay; details: K562, 48 h
[4] = test system: MOLT-4; experiment: Cytotoxicity against human MOLT4 cells after 48 hrs by SRB assay; details: MOLT-4, 48 h
[5] = test system: SR; experiment: Cytotoxicity against human SR cells after 48 hrs by SRB assay
[6] = test system: A549; experiment: Cytotoxicity against human A549 cells after 48 hrs by SRB assay; details: A549, 48 h
Method in brief: (§1)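 Cells were grown in RPMI 1640 with 10% FBS and 2 mM L-glutamine, plated 24 h before dosing, then given continuous 48 h exposure at 0.1, 1, 10 and 100 µM in triplicate wells. Cells were fixed with cold TCA (10% final, 60 min, 4 °C), stained with 0.4% SRB in 1% acetic acid for 20 min, eluted with 10 mM Tris base, and read at 540/690 nm. GI50 was taken from [(Ti−Tz)/(C−Tz)]×100 = 50; three determinations were averaged.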

[7] = test system: EKVX; experiment: Cytotoxicity against human EKVX cells after 48 hrs by SRB assay
[8] = test system: HOP-62; experiment: Cytotoxicity against human HOP62 cells after 48 hrs by SRB assay; details: HOP-62, 48 h; method in brief: as §1
[9] = test system: HOP-92; experiment: Cytotoxicity against human HOP92 cells after 48 hrs by SRB assay; details: HOP-92, 48 h
[10] = test system: NCI-H226; experiment: Cytotoxicity against human NCI-H226 cells after 48 hrs by SRB assay; details: NCI-H226, 48 h
[11] = test system: LOX IMVI; experiment: Cytotoxicity against human LOXIMVI cells after 48 hrs by SRB assay
[12] = test system: Malme-3M; experiment: Cytotoxicity against human MALME-3M cells after 48 hrs by SRB assay
[13] = test system: M14; experiment: Cytotoxicity against human M14 cells after 48 hrs by SRB assay; details: M14, 48 h
[14] = test system: SK-MEL-2; experiment: Cytotoxicity against human SK-MEL-2 cells after 48 hrs by SRB assay; details: SK-MEL-2, 48 h
[15] = test system: SK-MEL-28; experiment: Cytotoxicity against human SK-MEL-28 cells after 48 hrs by SRB assay; details: SK-MEL-28, 48 h
[16] = test system: SK-MEL-5; experiment: Cytotoxicity against human SK-MEL-5 cells after 48 hrs by SRB assay; details: SK-MEL-5, 48 h
[17] = test system: UACC-257; experiment: Cytotoxicity against human UACC257 cells after 48 hrs by SRB assay; details: UACC-257, 48 h
[18] = test system: UACC-62; experiment: Cytotoxicity against human UACC62 cells after 48 hrs by SRB assay; details: UACC-62, 48 h
[19] = test system: NCI-H23; experiment: Cytotoxicity against human NCI-H23 cells after 48 hrs by SRB assay; details: NCI-H23, 48 h
[20] = test system: NCI-H322M; experiment: Cytotoxicity against human NCI-H322M cells after 48 hrs by SRB assay
[21] = test system: NCI-H460; experiment: Cytotoxicity against human NCI-H460 cells after 48 hrs by SRB assay; details: NCI-H460, 48 h
[22] = test system: NCI-H522; experiment: Cytotoxicity against human NCI-H522 cells after 48 hrs by SRB assay; details: NCI-H522, 48 h
[23] = test system: COLO 205; experiment: Cytotoxicity against human COLO205 cells after 48 hrs by SRB assay; details: COLO 205, 48 h; method in brief: as §1
[24] = test system: HCC 2998; experiment: Cytotoxicity against human HCC2998 cells after 48 hrs by SRB assay; details: HCC 2998, 48 h
[25] = test system: HCT-116; experiment: Cytotoxicity against human HCT116 cells after 48 hrs by SRB assay; details: HCT-116, 48 h
[26] = test system: HCT-15; experiment: Cytotoxicity against human HCT15 cells after 48 hrs by SRB assay; details: HCT-15, 48 h
[27] = test system: HT-29; experiment: Cytotoxicity against human HT-29 cells after 48 hrs by SRB assay; details: HT-29, 48 h
[28] = test system: KM12; experiment: Cytotoxicity against human KM12 cells after 48 hrs by SRB assay; details: KM12, 48 h
[29] = test system: SW-620; experiment: Cytotoxicity against human SW620 cells after 48 hrs by SRB assay; details: SW-620, 48 h
[30] = test system: SF-268; experiment: Cytotoxicity against human SF268 cells after 48 hrs by SRB assay; details: SF-268, 48 h
[31] = test system: SF-295; experiment: Cytotoxicity against human SF295 cells after 48 hrs by SRB assay; details: SF-295, 48 h
[32] = test system: SF-539; experiment: Cytotoxicity against human SF539 cells after 48 hrs by SRB assay; details: SF-539, 48 h
[33] = test system: SNB-19; experiment: Cytotoxicity against human SNB19 cells after 48 hrs by SRB assay; details: SNB-19, 48 h
[34] = test system: SNB-75; experiment: Cytotoxicity against human SNB75 cells after 48 hrs by SRB assay; details: SNB-75, 48 h
[35] = test system: U-251; experiment: Cytotoxicity against human U251 cells after 48 hrs by SRB assay; details: U-251, 48 h
[36] = test system: 786-0; experiment: Cytotoxicity against human 786-0 cells after 48 hrs by SRB assay; details: 786-0, 48 h
[37] = test system: A498; experiment: Cytotoxicity against human A498 cells after 48 hrs by SRB assay; details: A498, 48 h
[38] = test system: ACHN; experiment: Cytotoxicity against human ACHN cells after 48 hrs by SRB assay
[39] = test system: CAKI-1; experiment: Cytotoxicity against human Caki1 cells after 48 hrs by SRB assay; details: CAKI-1, 48 h
[40] = test system: RXF 393; experiment: Cytotoxicity against human […] cells after 48 hrs by SRB assay; details: RXF 393, 48 h
[41] = test system: SN12C; experiment: Cytotoxicity against human SN12C cells after 48 hrs by SRB assay
[42] = test system: TK-10; experiment: Cytotoxicity against human TK10 cells after 48 hrs by SRB assay; details: TK-10, 48 h
[43] = test system: UO-31; experiment: Cytotoxicity against human UO31 cells after 48 hrs by SRB assay; details: UO-31, 48 h
[44] = test system: PC-3; experiment: Cytotoxicity against human PC3 cells after 48 hrs by SRB assay; details: PC-3, 48 h; method in brief: as §1
[45] = test system: DU-145; experiment: Cytotoxicity against human DU145 cells after 48 hrs by SRB assay; details: DU-145, 48 h
[46] = test system: IGROV-1; experiment: Cytotoxicity against human IGROV1 cells after 48 hrs by SRB assay; details: IGROV-1, 48 h
[47] = test system: OVCAR-3; experiment: Cytotoxicity against human OVCAR-3 cells after 48 hrs by SRB assay; details: OVCAR-3, 48 h
[48] = test system: OVCAR-4; experiment: Cytotoxicity against human OVCAR4 cells after 48 hrs by SRB assay; details: OVCAR-4, 48 h
[49] = test system: OVCAR-5; experiment: Cytotoxicity against human OVCAR5 cells after 48 hrs by SRB assay; details: OVCAR-5, 48 h
[50] = test system: OVCAR-8; experiment: Cytotoxicity against human OVCAR8 cells after 48 hrs by SRB assay; details: OVCAR-8, 48 h
[51] = test system: SK-OV-3; experiment: Cytotoxicity against human SKOV3 cells after 48 hrs by SRB assay; details: SK-OV-3, 48 h
[52] = test system: MCF7; experiment: Cytotoxicity against human MCF7 cells after 48 hrs by SRB assay; details: MCF7, 48 h; method in brief: as §1
[53] = test system: NCI/ADR-RES; experiment: Cytotoxicity against human NCI/ADR-RES cells after 48 hrs by SRB assay
[54] = test system: MDA-MB-231; experiment: Cytotoxicity against human MDA-MB-231 cells after 48 hrs by SRB assay; details: MDA-MB-231, 48 h
[55] = Cytotoxicity against human Hs 578T cells after 48 hrs by SRB assay
[56] = test system: MDA-MB-435; experiment: Cytotoxicity against human MDA-MB-435 cells after 48 hrs by SRB assay; details: MDA-MB-435, 48 h
[57] = test system: BT-549; experiment: Cytotoxicity against human BT549 cells after 48 hrs by SRB assay; details: BT-549, 48 h
[58] = test system: T47D; experiment: Cytotoxicity against human T47D cells after 48 hrs by SRB assay
[59] = test system: MDA-MB-468; experiment: Cytotoxicity against human MDA-MB-468 cells after 48 hrs by SRB assay; details: MDA-MB-468, 48 h

## COc1cc(/C=C/C(=O)N2CCN(C(=O)c3cc(OC)c(OC)c(OC)c3)CC2)ccc1OCCCOc1cc2c(cc1OC)C(=O)N1CCC[C@H]1C=N2
[1]
  GI50: 80 nM
[2]
  GI50: 180 nM
[3]
  GI50: 690 nM
[4]
  GI50: 230 nM
[5]
  GI50: 280 nM
[6]
  GI50: 1890 nM
[7]
  GI50: 720 nM
[8]
  GI50: 230 nM
[9]
  GI50: 490 nM
[10]
  GI50: 310 nM
[11]
  GI50: 240 nM
[12]
  GI50: 170 nM
[13]
  GI50: 320 nM
[14]
  GI50: 260 nM
[15]
  GI50: 200 nM
[16]
  GI50: 190 nM
[17]
  GI50: 350 nM
[18]
  GI50: 160 nM
[19]
  GI50: 260 nM
[20]
  GI50: 340 nM
[21]
  GI50: 240 nM
[22]
  GI50: 60 nM
[23]
  GI50: 190 nM
[24]
  GI50: 240 nM
[25]
  GI50: 170 nM
[26]
  GI50: 2980 nM
[27]
  GI50: 260 nM
[28]
  GI50: 210 nM
[29]
  GI50: 170 nM
[30]
  GI50: 240 nM
[31]
  GI50: 310 nM
[32]
  GI50: 240 nM
[33]
  GI50: 380 nM
[34]
  GI50: 210 nM
[35]
  GI50: 180 nM
[36]
  GI50: 270 nM
[37]
  GI50: 190 nM
[38]
  GI50: 2540 nM
[39]
  GI50: 2110 nM
[40]
  GI50: 540 nM
[41]
  GI50: 270 nM
[42]
  GI50: 290 nM
[43]
  GI50: 2590 nM
[44]
  GI50: 730 nM
[45]
  GI50: 330 nM
[46]
  GI50: 240 nM
[47]
  GI50: 210 nM
[48]
  GI50: 1070 nM
[49]
  GI50: 290 nM
[50]
  GI50: 450 nM
[51]
  GI50: 610 nM
[52]
  GI50: 80 nM
[53]
  GI50: 8.91 µM
[54]
  GI50: 230 nM
[55]
  GI50: 230 nM
[56]
  GI50: 180 nM
[57]
  GI50: 150 nM
[58]
  GI50: 230 nM
[59]
  GI50: 70 nM
